Screens as filed in PubChem BioAssay.
This is one part of a sample in which hits are shown more often than they occur.
S1P4 antagonist: human S1P4 receptor antagonism | AID 1510 | S1P4-expressing cells, antagonist mode, reporter read-out | inhibition, % at 4.98 µM | actives 0.26% (n = 220,000) | O95977; in the data active = inhibition above about 29%;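 note: 0% = wells stimulated with agonist and 100% = vehicle wells without agonist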
Mdm2 ligase inh: blocks human Mdm2 ubiquitin ligase activity; Q00987; cell-based MDM2 ubiquitination luciferase reporter, 2 h; 0 = plate control, 100 = twice control, blank-subtracted; signal enhancement, % at 5 µM; actives 0.11% (n = 210,000); AID 1230;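 active = signal enhancement of 30% or more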;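 note: luminescence tracks abundance of the self-degrading MDM2-luciferase fusion protein; higher signal means inhibition of MDM2 E3 ligase activity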
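System: stable MDM2–luciferase fusion reporter cells / Input: 2000 cells seeded into each well / Schedule: 4 h settle plus 2 h compound, 37 °C / Compound: single-point 5 µM / Buffer or medium: cells held in DMEM / Benchmarks: control and blank well means / Evaluation: percent signal gain over controls, blank-subtracted / Measured by: luciferase luminescence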
S1P3 antag: antagonists of human S1P3 receptor; Q99500; CHO S1P3 NFAT-BLA reporter, FRET fluorescence, antagonist mode; inhibition, % at 4.98 µM; actives 0.27% (n = 170,000); AID 485;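 active = inhibition above the plate cutoff, the mean inhibition of test wells on that plate plus 3 SD, cut at about 28% in these data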;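 note: cells challenged with S1P at its EC80 of 0.8 µM; blue over green emission ratio from cleaved BLA substrate after 4 h stimulation; 0% = S1P-stimulated wells and 100% = unstimulated DMSO-only wells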
Target sequence (Q99500 whole entry, looked up): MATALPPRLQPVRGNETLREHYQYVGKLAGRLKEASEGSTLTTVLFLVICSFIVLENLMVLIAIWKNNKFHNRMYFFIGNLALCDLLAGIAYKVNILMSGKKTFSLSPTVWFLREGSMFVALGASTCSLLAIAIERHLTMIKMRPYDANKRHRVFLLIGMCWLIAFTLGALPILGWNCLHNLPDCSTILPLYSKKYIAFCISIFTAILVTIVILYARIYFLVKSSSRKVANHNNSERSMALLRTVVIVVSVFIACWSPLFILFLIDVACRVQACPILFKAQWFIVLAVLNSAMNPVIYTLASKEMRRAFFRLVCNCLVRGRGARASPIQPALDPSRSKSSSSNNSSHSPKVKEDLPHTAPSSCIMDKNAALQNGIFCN
L major viab: reduces viability of Leishmania major promastigotes | resazurin fluorescence viability | inhibition, % at 10 µM | actives 9% (n = 200,000) | AID 1063; in the data active = inhibition above about 50%;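 note: promastigotes grown with compound for 44 hours at 28 °C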
S1P4 ag: human S1P4 receptor agonism. activation, % at 4.98 µM. actives 0.35% (n = 220,000). S1P4-expressing cell line, agonist reporter assay; in the data active = activation above about 11%;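 note: 0% = DMSO vehicle and 100% = reference agonist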
The depositor's hits bear a star; / = no result given.

SMILES	S1P4 antagonist	Mdm2 ligase inh	S1P3 antag	L major viab	S1P4 ag
O=C(NCC1CCCO1)/C(=C/c1cn(-c2ccccc2)nc1-c1cccnc1)NC(=O)c1ccccc1 (stereo not given)	-11.4	-21.2	-11.7	0.4	0.7
COc1cc(CNCc2cccnc2)ccc1OCc1ccccc1	0.1	-25.6	-14.4	96.0*	-1.8
Cc1ccc(S(=O)(=O)c2ccc(Cl)cc2)cc1S(=O)(=O)NC(C)C(=O)O (stereo not given)	-19.9	0.0	0.7	52.0*	-1.1
CCN(CC)Cc1c(O)c(Cl)cc2c(C)cc(=O)oc12	-1.7	-11.4	-20.3	1.2	6.0
C1CCN(c2nc(N3CCCC3)nc(N3CCNCC3)n2)C1	6.6	4.1	-9.0	100.3*	-1.4
NCCCC[C@H]1CNC(=O)C(=O)N1CCc1cccc(F)c1	/	-16.1	/	/	/
COc1ccccc1NS(=O)(=O)c1cccc(NC(=O)NC2CCCCC2)c1	-7.5	-3.4	-8.9	98.8*	0.1
N=c1c2c(ncn1Cc1ccco1)Oc1ccc3ccccc3c1C2c1ccccc1 (stereo not given)	14.5	-12.7	20.3	96.3*	1.0
CCOC(=O)CC1=NN(c2ccccc2)C(=O)C1	-17.4	-1.3	-17.8	-0.3	-1.2
O=C1/C(=C/c2cccnc2)CCC/C1=C\c1cccnc1	-10.1	36.0*	-10.6	100.5*	1.3
COCCCNCC#CCOc1ccc(OC)cc1	0.0	-21.3	-20.4	31.9	1.4
CCCCC(=O)NC(c1cccc([N+](=O)[O-])c1)c1c(OC(C)=O)ccc2ccccc12 (stereo not given)	-14.5	8.6	/	89.1*	0.5
N/C(=N\S(=O)(=O)c1ccccc1)c1ccc([N+](=O)[O-])cc1	-21.2	-2.5	3.0	-4.3	0.1
CCC(C)c1ccc(NC(=S)NCc2ccccc2OC)cc1 (stereo not given)	7.6	-0.9	14.8	8.8	-0.9
Cc1c(C(=O)Nc2ccc(Cl)cc2)c2ccccn2c1CCc1ccncc1	-5.2	-17.3	11.1	15.4	-0.4
CCCCCCc1nc2ccccc2c(=O)n1NC(=O)c1c(O)c2c(n(CC(C)C)c1=O)CCCC2	2.9	0.4	/	54.2*	0.5
COc1ccc(/C=C(/NC(=O)c2ccccc2)C(=O)NC2CCS(=O)(=O)C2)cc1 (stereo not given)	-30.4	2.2	8.1	-4.2	1.6
COc1ccc(NS(=O)(=O)c2ccc(N3CCCC3)c(NC(=S)Nc3ccc(SC(F)F)cc3)c2)cc1	3.4	-15.0	-5.0	86.5*	1.6
CC[C@H](C)[C@H](NC(N)=O)C(=O)NCCc1ccc(Cl)cc1Cl	0.4	-7.7	-15.5	7.6	-2.0
COc1ccc2c(C)cc(N3CCCCCC3)nc2c1	4.3	-18.8	5.5	60.6*	-0.2
O=C1CC(c2cccc([N+](=O)[O-])c2)c2c(ccc3ccccc23)N1 (stereo not given)	-1.8	-1.0	/	99.5*	-1.4
COc1ccc(NC(=O)c2ccc(=O)[nH]c2)cc1S(=O)(=O)N1CCCCC1	-1.7	-6.4	-9.0	56.4*	0.5
Cc1c(C(=O)Nc2cccc(Cl)c2)c2ccccn2c1CCc1ccncc1	24.1	-16.0	-2.7	74.9*	0.6
Cc1cc(C)n(C2CC(=O)N(c3ccc(Cl)c(Cl)c3)C2=O)n1 (stereo not given)	7.4	-2.9	-3.2	/	1.1
CCN(CC)S(=O)(=O)c1cc(NS(=O)(=O)c2cc(Cl)ccc2Cl)ccc1C	-4.0	-10.7	-3.4	51.0*	-0.6
SMILES	S1P4 antagonist	Mdm2 ligase inh	S1P3 antag	L major viab	S1P4 ag
CN(CC(=O)OCC(=O)NCc1ccccc1)S(=O)(=O)c1ccc(Cl)cc1	-11.7	/	-21.7	-3.3	-0.2
CCN(CC)S(=O)(=O)c1cc(NC(=O)COC(=O)c2ccc(NC(=O)CC#N)cc2)ccc1C	-3.5	-6.7	-3.2	-11.2	-2.0
C=CCn1c(SC)nc2sc3c(c2c1=O)CCc1ccccc1-3	-20.7	-0.9	3.0	54.4*	-0.1
C#CC[N+](C)(C)CCCCCCCCCCCC	-14.0	-21.8	0.6	100.4*	0.7
CCN(CC)c1cnn(C/C(=N\OC)c2ccc(Cl)cc2)c(=O)c1Br	2.9	-16.6	/	7.9	2.5
CSc1ccc(-c2nc3cnccn3c2Nc2ccc3c(c2)OCO3)cc1	1.9	-7.3	/	100.3*	2.2
Cc1ccc(-n2c(SCc3cn4ccsc4n3)nc3ccccc3c2=O)cc1	-3.1	-3.5	16.8	85.0*	0.0
Cc1ccc(NC(=O)/C(=C/c2ccco2)c2ccccc2)c(C)c1	18.5	-30.9	/	47.7	-2.4
Cc1ccc(CNC(=O)C(Cc2ccccc2)NS(=O)(=O)c2cccs2)cc1 (stereo not given)	14.9	-8.1	/	59.1*	-1.5
CCOc1ccc(Nc2nc(N3CCCCC3)nc(N3CCCCC3)n2)cc1	-2.8	-1.1	/	59.2*	-0.3
CCC(=O)NC(c1ccc(OC)cc1)c1c(O)ccc2ccccc12 (stereo not given)	1.3	-18.1	-20.6	98.7*	-0.6
Cc1ccc(C(=O)NN2C(=O)/C(=C/c3cccn3C)SC2=S)cc1	-6.2	30.4*	2.1	0.2	1.1
CCOC(=O)c1c(N2C(=O)Nc3cc(Cl)c(Cl)cc3N2O)sc2c1CCCCC2	3.9	-3.9	/	-7.7	3.8
Cc1ccc(NC(=O)C2SC(=Nc3ccccc3)C(C(=O)Nc3ccc(Cl)cc3)=C2N)cc1 (stereo not given)	5.5	1.2	8.0	-6.3	0.7
CCOc1ccc(C(=O)Nc2cc(S(=O)(=O)Nc3ccccc3Cl)ccc2N2CCOCC2)cc1	-13.6	-11.5	5.1	97.4*	-1.1
COc1cc(OC)c(C(=O)CCC(=O)O)cc1OC	-8.1	-7.5	-5.0	71.1*	-1.5
Cc1ncc(CO)c(/C=N/NC(=O)c2cc(Br)ccc2O)c1O	-22.3	-10.6	-2.8	-8.9	0.8
Cc1cccc(C)c1N1CCN(c2ccc3nnc(C(F)(F)F)n3n2)CC1	-4.4	-18.9	/	59.8*	-3.2
CCN(CC)S(=O)(=O)c1cccc(NC(=O)C(=O)c2c(-c3ccccc3)cc3ccccn23)c1	-6.6	-23.6	/	98.3*	-3.3
CC(C)CC(=O)NC(=S)Nc1ccc(S(=O)(=O)Nc2nccs2)cc1	-19.6	-6.1	-6.6	54.8*	0.5
CC(=O)NCCNC(=O)CNC(=O)c1ccc(Cl)cc1	-19.0	-9.2	-7.7	-6.3	2.2
Cc1ccc(NC(=O)c2ccco2)c([N+](=O)[O-])c1	-16.8	-1.6	-9.2	1.1	1.4
CCCCNS(=O)(=O)c1ccc2nc(-c3cccnc3)cc(C(=O)NCCCOCC)c2c1	-31.0	-1.7	-14.0	0.4	1.1
CN(C)c1ccc(-c2nnn(CC(=O)Nc3ccccc3N3CCOCC3)n2)cc1	-3.4	-24.0	-10.0	1.7	-0.3
O=C(Nc1ccccc1-c1nc2ccccc2o1)c1ccc2c(c1)OCCO2	-27.1	/	-43.5	-2.2	-0.7
CC1CCN(CC(O)COc2cccc(F)c2)CC1 (stereo not given)	-28.7	-5.5	-15.6	66.4*	-1.5
